# In PubChem BioAssay AID488858 (Broad Institute, 2010):
# Records with an inconclusive call do not appear. Calls of active or inactive are those of the source.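 Rule for the calls: active = compounds raising caspase signal whose fitted AC50 is at most tenfold their top valid tested dose; inconclusive = flat fit at 30 to 70% activation, or poor fit; inactive = the rest.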
# System: not listed separately
# Assay: caspase-3/7 activation in MEF A1-2A-BIM cells, dose response, A1 (BCL2A1) inhibitor project, cell-based, luminescence, dry powder, set 3 (AID 488858)
# Conditions: MEF A1-2A-BIM cells, caspase-3/7 luminescence; at 150 µM (top of the series)
# How it was run: (§1)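 assay system = mouse embryonic fibroblasts co-expressing A1-2A-BIM, survival dependent on A1 | quantity = 2500 cells/well | buffer or medium = RPMI, 10% FBS | compound dosing = dry-powder compounds pinned as a dose series | timing = compound 3 h at 37 °C, caspase reagent 1 h ambient | detection = caspase-3/7 DEVD luminescence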
row,SMILES,caspase activation
1,COc1cc(/C=C(/C#N)c2nc3ccccc3[nH]2)ccc1OCC(=O)Nc1ccccc1C(C)C,0.201% (inactive)
2,CC(=O)OC(C)(C)/C=C/C(=O)[C@](C)(O)C1[C@H](O)C[C@@]2(C)C3CC=C4C(C[C@H](O)C(=O)C4(C)C)[C@]3(C)C(=O)C[C@]12C (some centres undefined),1.66% (inactive)

# System: MEF A1-2A-BIM cells, caspase-3/7 luminescence
# Assay: as above
# Conditions: not given
# How it was run: as §1
row,SMILES,AC50 [µM]
1,Cn1c(=NC(=O)CCl)sc2ccccc21,4
2,CCc1cc2c(=O)c(-c3cnn(-c4ccccc4)c3)c(C)oc2cc1OCC(=O)Nc1cccc(C)c1,5.41
3,Cc1cc(C(=O)CCl)c(C)n1CCc1ccc(Cl)cc1,6.06
4,Cc1ccc(CS(=O)(=O)c2ncc(Cl)c(C(=O)Nc3nnc(C(C)C)s3)n2)cc1,12.3
5,Cc1ccc(Sc2c([N+](=O)[O-])c(=O)n(C)c3ccccc23)cc1,21
6,CC(=O)N[C@H]1[C@H](O[C@H]2CC[C@@]3(C)C(CC[C@]4(C)C3CC=C3[C@@H]5CC(C)(C)CC[C@]5(C(=O)OC5OCC(O)C(O)C5O)C(O)C[C@]34C)C2(C)C)O[C@H](COC2OCC(O)C(OC3OCC(O)C(O)C3O)C2O)[C@@H](O[C@@H]2O[C@@H](C)[C@H](O)[C@@H](O)[C@H]2O[C@@H]2O[C@@H](C)[C@H](O)[C@@H](O)[C@H]2O)[C@@H]1O (some centres undefined),9.71
7,Cc1cccc(NC(=O)/C(C#N)=C/c2cn(CC(=O)NCc3ccco3)c3ccccc23)c1,5.6
8,Cc1c(CCOC(=O)c2ccc(N3CCOCC3)c([N+](=O)[O-])c2)sc[n+]1CC#N,10.7
9,C=C1[C@@H](C)[C@H]2[C@H](Cc3ccccc3)NC(=O)[C@]23[C@H](OC(C)=O)/C=C/[C@](C)(O)C(=O)[C@@H](C)C/C=C/[C@H]3[C@@H]1O,1.2
10,Nc1nc(F)nc2c1ncn2[C@@H]1O[C@H](CO)[C@@H](O)[C@H]1O,2.87
11,CCc1nnc(NC(=O)c2nc(S(=O)(=O)Cc3ccccc3)ncc2Cl)s1,15.6
12,C/C1=C/C(=O)O[C@@H]2C[C@@H](CC[C@H](C)/C=C\CC1)O[C@@](O)(C1CSC(=O)N1)C2 (some centres undefined),0.37
13,COc1cc(CN2CCN(c3cc(C)ccc3C)CC2)ccc1O,10.6
14,CCSc1nnc(NC(=O)c2nc(S(=O)(=O)Cc3ccc(F)cc3)ncc2Cl)s1,14.4
15,Cc1c(C=O)c(C=O)c(C)n1Cc1ccccc1,6.27
16,COc1ccc(N(C(=O)CCl)C(C(=O)NCCc2ccccc2)c2cccs2)cc1Cl (centres undefined),0.236
17,O=C(CCl)N=c1sccn1Cc1ccccc1Cl,1.06
18,C=C1[C@@H](C)[C@H]2[C@H](Cc3ccccc3)NC(=O)[C@]23OC(=O)/C=C\[C@H](O)CCC[C@@H](C)C/C=C/[C@H]3[C@@H]1O,2.72
19,CC(C)(C)n1nc(-c2ccc(Cl)cc2)c2c(N)ncnc21,6.5
20,CCOC(=O)CSC1=N/C(=C/c2ccc(-n3cncn3)cc2)C(=O)N1C(C)=O,9.77
21,O=C(Oc1cccc(/C=N/Nc2nc(Nc3ccccc3)nc(N3CCOCC3)n2)c1)c1ccco1,4.23
22,Cc1cccc(CS(=O)(=O)c2ncc(Cl)c(C(=O)Nc3nnc(C(C)C)s3)n2)c1,12.6
